Assay results taken from publication PMC7591087 (Drug Design, Development and Therapy, 2020).
Like-named read-outs stand apart in the source and are kept apart here.

What was measured:
[1] = Safety and tolerability assessment; assay type: in vivo, human
How it was run: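 Healthy males in a randomized, open-label, six-sequence, three-period crossover took one test compound at 5 mg, another at 30 mg, or both together, orally once daily for 7 days with 150 mL water while fasted, with 7-day washouts. Investigators monitored vital signs, physical exam, clinical labs, 12-lead ECG and adverse events, coding events with MedDRA 19.0. Analysis covered 35 subjects dosed at least once.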

[2] = repeated once-daily administrations in healthy subjects, NCT00961025; cited from earlier work
CYP enzymes = conditions: in vitro studies; cited from earlier work
[3] = Steady-state pharmacokinetics; assay type: in vivo; conditions: human, plasma, oral
How it was run: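 Crossover design in healthy males: 5 mg, 30 mg, or both test compounds orally once daily for 7 days, fasted, with 7-day washouts. A validated LC-MS/MS assay measured parent drugs and metabolites, and steady-state Tmax was taken directly from observed data. Analysis covered 34 completers.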

[4] = once-daily oral administration; cited from earlier work
CYP enzyme = conditions: in vivo; cited from earlier work
[5] = number of subjects who reported ADRs (the number of ADRs), N=35

Row | SMILES | ADR: Diarrhoea [1, 5] | ADR: Dyspepsia [1, 5] | ADR: Headache [1, 5] | ADR: Lip blister [1, 5] | ADR: Muscle twitching [1, 5] | ADR: Musculoskeletal stiffness [1, 5] | ADR: Oropharyngeal swelling [1, 5] | ADR: Vomiting [1, 5] | terminal half-life (t1/2) [2] [h] | time to reach a maximum plasma concentration (Tmax) [2] [h] | induction or inhibition of CYP enzymes (CYP enzymes) | Tmax ([3]; 5 mg) [h] | Tmax [4] | number of AEs reported ([1]; all adverse events after each treatment, 35 subjects) [AEs] | ADR: Amylase increased [1, 5] | CYP enzyme induction or inhibition (CYP enzyme) | Tmax [3] [h] | Tmax ([3]; 30 mg) [h]
1 | CC(C)(C)OC[C@@H]1C(=O)NCCN1C(=O)C[C@H](N)Cc1cc(F)c(F)cc1F [Evogliptin] | 1 (1) | 1 (1) | 1 (1) | 1 (1) | 1 (1) | 1 (1) | 1 (1) | 1 (1) | 33 to 39 | 4 to 5 | does not induce or inhibit CYP enzymes | 4.5 | – | – | – | – | – | –
2 | CCc1ccc(CCOc2ccc(CC3SC(=O)NC3=O)cc2)nc1 (stereo not drawn) [Pioglitazone] | – | – | – | – | – | – | – | – | – | – | – | – | about 2 hours | 3 | 1 (1) | No clinically significant CYP enzyme induction or inhibition | 3 | 2
